# Test results from PubChem BioAssay.
# Active and inactive are the calls of the source.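 How the source made its calls, unless noted: active means compounds giving at least 50% inhibition in the cell-based MKP-3 phosphatase rescue imaging test; inactive means the rest.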
# What was measured:
# [1] = inhibitors of TNFa-induced NFkB p65 translocation, primary screen, imaging, HUVEC, MLSMR starter and 10KST1 sets (AID 438;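 active means inhibition above 20% together with a positive visual image hit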;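 further: compound added about 3h40 before a 20 min TNFalpha stimulation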;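 on inhibition: signal is the nuclear over cytoplasmic p65 intensity ratio per well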); settings: HUVEC TNFa-induced p65 nuclear translocation; cell count: measured here: nuclei count (cytotoxicity indicator), at 2.08 µM; inhibition: at 2 µM, stronger effect = higher value, 0% TNFa-plus-vehicle, 100% no-TNFa wells
# [2] = endothelial E-selectin expression blockers – imaging, HUVEC, immunofluorescence, MLSMR starter and 10KST1 sets, primary screen (AID 487;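 active means visually confirmed hit in the image check and inhibition above 20%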;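 on inhibition: signal is fraction of cell area covered by stained E-selectin grains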;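 on nuclei count: 100% = median nuclei count of all wells on the same plate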); settings: HUVEC TNFalpha-induced E-selectin immunofluorescence imaging, at 2 µM; inhibition: stronger effect = higher value; nuclei count: measured here: cell number, toxicity
# [3] = Primary imaging screen for DUSP6 inhibitors that restore phospho-Erk in transfected HeLa cells, chemical complementation (AID 609); settings: HeLa MKP-3 transfected, phospho-Erk imaging KS statistic, at 10 µM, cells stimulated with TPA for 15 min;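 on inhibition: phospho-Erk level distribution per well compared with pooled transfected vehicle control wells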
# [4] = target: Dual specificity protein phosphatase 6 (Homo sapiens) (UniProt Q16828); assay: as above; settings: HeLa MKP-3 transfected, phospho-Erk imaging KS statistic; at 10 µM; stronger effect = higher value; cells stimulated with TPA for 15 min
# [5] = target: Voltage-gated potassium channel subunit beta-2 (Rattus norvegicus) (UniProt P62483); assay: inhibitors of rat Kvbeta2 reductase activity – biochemical, NADPH fluorescence, primary screen (AID 622;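 active means fluorescence slope higher than the sample average by over 3 SD, cut at about -0.22 in these data, passing the limit was not always enough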;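 further: slope of raw intensity against log time taken from 70 to 1610 s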); settings: recombinant KvBeta, 4-cyanobenzaldehyde reduction, at 10 µM, stronger effect = higher value
# [6] = target: Voltage-gated potassium channel subunit beta-2 (Rattus norvegicus) (UniProt P62483); assay: enhancers of rat Kvbeta2 NADPH turnover – biochemical, NADPH fluorescence, primary screen (AID 623;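 active means NADPH fluorescence slope more negative than the mean of all samples by about 3 SD, 99.7% confidence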;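 further: fluorescence intensity change per second fitted from 20 to 320 s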); settings: Recombinant KvBeta, NADPH fluorescence decrease slope, 10 min; at 10 µM; stronger effect = lower value
# [7] = target: Alpha-2C adrenergic receptor (Homo sapiens) (UniProt P18825); assay: compounds altering alpha2C-coupled GIRK flux – cell-based, HEK293 alpha2C/GIRK1/2, thallium flux, primary screen (AID 624;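 active means fluorescence slope after compound addition differing from the mean of all screened samples at 99.7% confidence, in either direction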;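 further: slope of fluorescence ratio to pre-addition baseline per second over 15 to 24 s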); settings: thallium flux BTC fluorescence, at 10 µM, actives lie on both sides
# [8] = inhibitors of larval lipid processing in zebrafish, primary screen, whole organism, PED6 fluorescence, gall bladder and intestine (AID 686;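 active means a full or partial loss of lipid-probe fluorescence in the fish gall bladder, intestine or both, judged by eye; inactive means no fluorescence loss, or compound toxic to the fish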;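 further: larvae 5 to 7 days old with five fish per well; signal comes from phospholipase A2 cleavage of quenched PED6 carried via bile; overnight exposure to compound and PED6 before scoring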); settings: Zebrafish larvae PED6 lipid processing, fluorescence scoring; screened at 20 µM (by protocol)
# Procedure, shortened: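 Doses: 20 µM single dose. Test system: live zebrafish larvae aged 5-7 days, whole organism. Quantity: five larvae per well. Measured by: By-eye fluorescence microscopy. Reagent: ingested quenched lipid PED6 at 100 nM. Read-out: visual per-well fluorescence inhibition score. Times: overnight exposure of larvae to compound plus PED6.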
# [9] = loss of swimming-algae plug formation – whole organism, Chlamydomonas reinhardtii, WT vs cilia-less mutant, absorbance, 96-well, primary screen (AID 463189;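 active means inhibition at or above 50% relative to wild type and mutant plate controls; inactive means inhibition below 50%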;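 further: 0% = wild type cc124 cells in DMSO and 100% = ciliumless bld1 mutant cells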); settings: Chlamydomonas reinhardtii gravitaxis, OD600 absorbance, 2 days; at 10 µM; stronger effect = higher value
# [10] = measured here: cell density z-score
# [11] = measured here: nuclear c-Myc green intensity z-score
# [12] = measured here: nuclear pErk red intensity z-score, stronger effect = higher value
# Alpha-2C adrenergic receptor (Homo sapiens), sequence (P18825 whole entry, looked up): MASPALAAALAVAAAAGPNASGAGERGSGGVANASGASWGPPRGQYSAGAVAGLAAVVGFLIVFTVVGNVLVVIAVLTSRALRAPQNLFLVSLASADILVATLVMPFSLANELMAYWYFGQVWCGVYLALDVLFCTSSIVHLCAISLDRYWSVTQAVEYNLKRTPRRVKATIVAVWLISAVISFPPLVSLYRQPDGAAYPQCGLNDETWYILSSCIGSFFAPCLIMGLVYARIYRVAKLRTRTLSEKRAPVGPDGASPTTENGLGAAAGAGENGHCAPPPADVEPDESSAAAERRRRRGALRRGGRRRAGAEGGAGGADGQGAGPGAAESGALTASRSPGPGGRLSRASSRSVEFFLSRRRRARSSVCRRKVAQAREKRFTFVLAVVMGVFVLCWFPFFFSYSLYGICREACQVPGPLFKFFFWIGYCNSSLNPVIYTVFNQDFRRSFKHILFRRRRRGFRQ
# Voltage-gated potassium channel subunit beta-2 (Rattus norvegicus), sequence (P62483 whole entry, looked up): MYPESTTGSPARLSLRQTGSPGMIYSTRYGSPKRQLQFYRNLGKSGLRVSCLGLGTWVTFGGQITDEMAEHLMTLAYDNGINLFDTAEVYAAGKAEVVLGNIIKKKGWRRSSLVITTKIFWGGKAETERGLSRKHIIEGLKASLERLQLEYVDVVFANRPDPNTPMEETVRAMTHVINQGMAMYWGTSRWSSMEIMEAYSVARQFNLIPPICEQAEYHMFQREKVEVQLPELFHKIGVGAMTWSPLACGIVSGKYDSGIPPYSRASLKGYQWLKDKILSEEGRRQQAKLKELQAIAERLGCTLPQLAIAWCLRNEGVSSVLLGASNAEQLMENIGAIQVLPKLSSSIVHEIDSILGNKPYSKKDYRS
# Dual specificity protein phosphatase 6 (Homo sapiens), sequence (Q16828 whole entry, looked up): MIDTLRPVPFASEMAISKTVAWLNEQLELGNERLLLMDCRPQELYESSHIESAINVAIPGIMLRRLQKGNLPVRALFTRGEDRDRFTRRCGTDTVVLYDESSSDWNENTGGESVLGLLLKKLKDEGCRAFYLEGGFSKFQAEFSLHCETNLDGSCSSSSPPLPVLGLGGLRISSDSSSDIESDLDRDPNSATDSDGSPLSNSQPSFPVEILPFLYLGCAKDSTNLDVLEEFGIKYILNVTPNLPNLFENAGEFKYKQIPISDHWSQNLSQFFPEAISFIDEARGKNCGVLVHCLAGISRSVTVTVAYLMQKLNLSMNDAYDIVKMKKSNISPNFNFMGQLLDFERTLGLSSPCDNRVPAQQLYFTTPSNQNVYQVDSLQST
SMILES,cell count [1],inhibition [1],inhibition [2],nuclei count [2] [%],"z-score [3, 10]","z-score [3, 11]","z-score [3, 12]",inhibition [4],fluorescence slope [5],NADPH fluorescence slope [6],slope [7],outcome [8],inhibition [9]
Nc1nnc(CSCc2ccc(F)cc2)s1,537,7% (inactive),23.2% (inactive),111,-1.12,1.17,-0.516,-13.3% (inactive),-0.473 (inactive),-2.4e-05 (inactive),0.00497 (inactive),inactive,3.98% (inactive)
CC1(C)Cc2c(sc(NC(=O)c3ccc(Br)o3)c2C#N)CO1,406,-17.8% (inactive),-330% (inactive),140,0.838,-0.788,-0.494,7.48% (inactive),-0.371 (inactive),-1.6e-05 (inactive),0.00697 (inactive),inactive,8.5% (inactive)
CCCCCc1ccc(-c2ccc(=O)[nH]n2)cc1,455,-1.5% (inactive),-85% (inactive),107,1.16,-0.256,-1.03,15.1% (inactive),-0.516 (inactive),-2.1e-05 (inactive),0.00535 (inactive),inactive,-28.2% (inactive)
COC(=O)CN(c1nc(C)c(Br)c(OC)n1)S(=O)(=O)c1ccc(C)cc1,598,6.5% (inactive),-10.9% (inactive),142,0.877,0.344,0.387,9.82% (inactive),-0.379 (inactive),-2.1e-05 (inactive),0.0055 (inactive),inactive,-5.5% (inactive)
CCCCCNC(=O)c1c(N)n(/N=C/c2ccco2)c2nc3ccccc3nc12,351,-5.8% (inactive),-71.9% (inactive),147,1.49,-0.91,-0.977,17.4% (inactive),-0.416 (inactive),-0.000149 (inactive),0.00624 (inactive),inactive,14.7% (inactive)
CC1=C(C(=O)Nc2ccccc2)C(c2ccncc2)C(C#N)=C(SCC(=O)NC(C)C)N1 (stereo unspecified),532,-8.3% (inactive),-82.1% (inactive),162,-0.265,0.666,0.309,-1.12% (inactive),-0.309 (inactive),3.2e-06 (inactive),0.00489 (inactive),inactive,5.12% (inactive)
COc1ccc(C2C(C#N)=C(SC)NC3=C2C(=O)CC(C)(C)C3)cc1 (stereo unspecified),369,-8.9% (inactive),-30.1% (inactive),156,1.03,-0.788,1.1,-12.6% (inactive),-0.411 (inactive),-9.7e-05 (inactive),0.00455 (inactive),inactive,27.3% (inactive)
COc1ccc2[nH]c3c(N4CCN(Cc5ccc6c(c5)OCO6)CC4)ncnc3c2c1,428,-0.7% (inactive),-50.8% (inactive),137,0.867,-0.34,0.0587,0.671% (inactive),-0.302 (inactive),2.3e-06 (inactive),0.00419 (inactive),inactive,141% (active)
COc1cc(C2NC(=O)NC(C)=C2C(=O)Nc2cccc(C)c2C)cc(OC)c1OC (stereo unspecified),566,-3.3% (inactive),-47.5% (inactive),183,0.296,0.344,-0.592,-2.91% (inactive),-0.35 (inactive),-1.5e-05 (inactive),0.00551 (inactive),inactive,-6.92% (inactive)
COc1cccc(-c2nc(N3CCC(C)CC3)c3ccccc3n2)c1O,573,-3.3% (inactive),48.3% (inactive),120,0.534,-0.819,1.15,-12.3% (inactive),-0.409 (inactive),-3.4e-05 (inactive),0.00378 (inactive),inactive,9.22% (inactive)
CC(NC(=O)OC(C)(C)C)C(=O)Oc1ccc2ccc(=O)oc2c1 (stereo unspecified),566,-16.8% (inactive),-178% (inactive),183,0.378,1.02,-0.959,28.6% (inactive),-0.0856 (inactive),-1.3e-05 (inactive),0.00547 (inactive),inactive,1.2% (inactive)
N#Cc1nc(-c2ccc(Cl)cc2)oc1N1CCCCC1,424,-5.8% (inactive),-41.2% (inactive),138,-0.0904,-0.228,0.966,9.61% (inactive),-0.394 (inactive),-1.7e-05 (inactive),0.00666 (inactive),inactive,20% (inactive)
C=CCOC(=O)C1=C(C)OC(N)=C(C#N)C1c1ccoc1 (stereo unspecified),564,2.9% (inactive),-24.3% (inactive),166,-0.735,-0.099,0.124,2.46% (inactive),-0.32 (inactive),2.2e-05 (inactive),0.00536 (inactive),inactive,26.4% (inactive)
COc1ccc(-n2c(=O)c3c4c(sc3n3c(C)nnc23)CC(C)CC4)cc1 (stereo unspecified),617,3.9% (inactive),15.9% (inactive),162,-1.05,0.383,-0.315,-0.608% (inactive),-0.324 (inactive),8.8e-06 (inactive),0.00514 (inactive),inactive,53.4% (active)
CC(C)CC(NC(=O)OC(C)(C)C)C(=O)NCc1ccccc1 (stereo unspecified),626,-12.9% (inactive),-28.9% (inactive),156,1.56,-1.58,0.0751,5.57% (inactive),-0.475 (inactive),-0.000315 (inactive),0.00412 (inactive),inactive,1.86% (inactive)
N#Cc1ccc(-c2ccco2)nc1SCC(=O)c1ccc(Cl)cc1,431,0% (inactive),-80.7% (inactive),138,-1.49,-0.417,1.23,7.83% (inactive),-0.288 (inactive),-2.9e-05 (inactive),0.00718 (inactive),inactive,-1.61% (inactive)
Cc1cc(C)nc(NC2=NCC(=O)N2c2ccccc2)n1,599,-3.5% (inactive),-130% (inactive),136,1.19,-0.204,-1.47,3.97% (inactive),-0.493 (inactive),-3.7e-05 (inactive),0.00515 (inactive),inactive,-0.727% (inactive)
COc1cccc(OC)c1-c1nn2c(-c3ccccc3Cl)nnc2s1,611,-4.2% (inactive),-50.2% (inactive),159,1.55,-0.0979,-0.298,-6.06% (inactive),-0.444 (inactive),-0.000105 (inactive),0.00355 (inactive),inactive,101% (active)
C=C(Br)Cn1c(CCCC)nc2ccccc21,496,-6.3% (inactive),-117% (inactive),145,0.895,-1.74,-1.25,3.56% (inactive),-0.492 (inactive),-0.000115 (inactive),0.00483 (inactive),inactive,35.5% (inactive)
Cc1ccc(-c2ccc(/C=N/c3ncn[nH]3)o2)cc1Cl,555,-7% (inactive),17.3% (inactive),119,1.47,1.26,0.207,4.72% (inactive),-0.446 (inactive),-1.9e-05 (inactive),0.00689 (inactive),inactive,0.03% (inactive)
COc1ccc(CCNC2CC(C)N(C)CC2C)cc1OC (stereo unspecified),549,-11.3% (inactive),-75.9% (inactive),170,0.099,-0.11,2.07,-0.608% (inactive),-0.515 (inactive),-3e-05 (inactive),0.00466 (inactive),inactive,12.3% (inactive)
N/C(CCN1CCOCC1)=N/O,570,-20.6% (inactive),11.7% (inactive),147,0.759,-0.712,0.254,22.7% (inactive),-0.445 (inactive),-1.6e-05 (inactive),0.00517 (inactive),inactive,17.7% (inactive)
CC/C(C)=C1\SC(N2CCN(C(C)=O)CC2)=NC1=O,475,-8.5% (inactive),-322% (inactive),208,-0.503,-0.13,0.531,4.37% (inactive),-0.377 (inactive),-3.8e-06 (inactive),0.00493 (inactive),inactive,-1.03% (inactive)
OC(CNCCCN1CCCCC1)COc1ccccc1 (stereo unspecified),630,-6.2% (inactive),-169% (inactive),178,-0.145,0.177,0.518,17% (inactive),-0.512 (inactive),-7.1e-05 (inactive),0.00429 (inactive),inactive,5.42% (inactive)
Cc1cc(C)nc(N(C#N)S(=O)(=O)c2ccccc2Cl)n1,352,-11.5% (inactive),-228% (inactive),115,-0.515,-1.54,-0.959,-2.07% (inactive),-0.406 (inactive),-3.7e-06 (inactive),0.0071 (inactive),inactive,-0.932% (inactive)
CCOP(=O)(c1ccccc1)c1nc(-c2ccc(F)cc2)oc1N1CCCCC1 (stereo unspecified),658,1.8% (inactive),-100% (inactive),136,0.739,-0.227,1.53,4.25% (inactive),-0.529 (inactive),-0.000105 (inactive),0.00389 (inactive),inactive,2.55% (inactive)
CC(=O)c1cc(CN2CCCCC2)cc(OC(C)C)c1,667,-6.7% (inactive),-53.2% (inactive),172,0.66,-1.57,1.24,-3.98% (inactive),-0.505 (inactive),-5.3e-05 (inactive),0.00431 (inactive),inactive,10.4% (inactive)
